≈ marks a conversion by molar mass, not a printed value.
Tests used:
[1] = tested on: Staphylococcus aureus; experiment: Antibacterial activity against Staphylococcus aureus N315 after 14 to 16 hrs by broth dilution method; type: functional
How it was run: (§1)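 CLSI broth dilution in cation-adjusted Mueller-Hinton broth with serial twofold dilutions, with or without spermine or spermidine added. Overnight cultures were diluted in saline to OD600 0.1–0.12, and about 10^5 CFU were inoculated. Incubation was 14–16 h at 37°C. MIC was confirmed in three independent experiments. E. coli acrA mutants were tested with 1 mM spermine; P. aeruginosa isolates with 1 mM spermine or 20 mM spermidine.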

[2] = tested on: Staphylococcus aureus; experiment: Antibacterial activity against Staphylococcus aureus Mu50 after 14 to 16 hrs by broth dilution method; type: functional
[3] = tested on: Staphylococcus aureus; experiment: Antibacterial activity against Staphylococcus aureus ATCC 3556 after 14 to 16 hrs by broth dilution method; type: functional
[4] = tested on: Escherichia coli; experiment: Antibacterial activity against Escherichia coli K10 after 14 to 16 hrs by broth dilution method; type: functional
[5] = tested on: Escherichia coli; experiment: Antibacterial activity against Escherichia coli K12 after 14 to 16 hrs by broth dilution method; type: functional
[6] = tested on: Escherichia coli; experiment: Antibacterial activity against Escherichia coli C921-61 after 14 to 16 hrs by broth dilution method; type: functional
[7] = tested on: Salmonella typhimurium; experiment: Antibacterial activity against Salmonella enterica serovar Typhimurium LT2 after 14 to 16 hrs by broth dilution method; type: functional, Salmonella enterica subsp. enterica serovar Typhimurium
[8] = tested on: Pseudomonas aeruginosa; experiment: Antibacterial activity against streptomycin-resistant Pseudomonas aeruginosa DK100 after 14 to 16 hrs by broth dilution method; type: functional; how it was run: as §1
[9] = tested on: Pseudomonas aeruginosa; experiment: Antibacterial activity against streptomycin and gentamycin-resistant Pseudomonas aeruginosa DK101 containing oprD mutant after 14 to 16 hrs by broth dilution method; type: functional; how it was run: as §1
[10] = tested on: Pseudomonas aeruginosa; experiment: Antibacterial activity against Pseudomonas aeruginosa DK101 containing pAU48 expressing oprD after 14 to 16 hrs by broth dilution method; type: functional
[11] = tested on: Escherichia coli; experiment: Antibacterial activity against Escherichia coli W4573 assessed as inhibition of AcrAB efflux pump after 14 to 16 hrs by broth dilution method; type: functional
[12] = tested on: Escherichia coli; experiment: Antibacterial activity against Escherichia coli N43 acrA mutant assessed as inhibition of AcrAB efflux pump after 14 to 16 hrs by broth dilution method; type: functional; how it was run: as §1
[13] = tested on: Escherichia coli; experiment: Antibacterial activity against Escherichia coli N818 delta acrA mutant assessed as inhibition of AcrAB efflux pump after 14 to 16 hrs by broth dilution method; type: functional; how it was run: as §1
[14] = tested on: Pseudomonas aeruginosa; experiment: Antibacterial activity against Pseudomonas aeruginosa PAO1 after 14 to 16 hrs by broth dilution method; type: functional
[15] = tested on: Pseudomonas aeruginosa; experiment: Antibacterial activity against Pseudomonas aeruginosa F4980 after 14 to 16 hrs by broth dilution method; type: functional; how it was run: as §1
[16] = tested on: Pseudomonas aeruginosa; experiment: Antibacterial activity against Pseudomonas aeruginosa F66336 after 14 to 16 hrs by broth dilution method; type: functional
[17] = tested on: Pseudomonas aeruginosa; experiment: Antibacterial activity against Pseudomonas aeruginosa H4563 after 14 to 16 hrs by broth dilution method; type: functional
[18] = tested on: Pseudomonas aeruginosa; experiment: Antibacterial activity against Pseudomonas aeruginosa M22152 after 14 to 16 hrs by broth dilution method; type: functional; how it was run: as §1
[19] = tested on: Pseudomonas aeruginosa; experiment: Antibacterial activity against Pseudomonas aeruginosa M37310 after 14 to 16 hrs by broth dilution method; type: functional
[20] = tested on: Pseudomonas aeruginosa; experiment: Antibacterial activity against Pseudomonas aeruginosa M38100A after 14 to 16 hrs by broth dilution method; type: functional
[21] = tested on: Pseudomonas aeruginosa; experiment: Antibacterial activity against Pseudomonas aeruginosa M38100B after 14 to 16 hrs by broth dilution method; type: functional
[22] = tested on: Pseudomonas aeruginosa; experiment: Antibacterial activity against Pseudomonas aeruginosa T2095 after 14 to 16 hrs by broth dilution method; type: functional
[23] = tested on: Pseudomonas aeruginosa; experiment: Antibacterial activity against Pseudomonas aeruginosa T5177 after 14 to 16 hrs by broth dilution method; type: functional; how it was run: as §1
[24] = tested on: Pseudomonas aeruginosa; experiment: Antibacterial activity against Pseudomonas aeruginosa T6268 after 14 to 16 hrs by broth dilution method; type: functional
[25] = tested on: Pseudomonas aeruginosa; experiment: Antibacterial activity against Pseudomonas aeruginosa T15464 after 14 to 16 hrs by broth dilution method; type: functional; how it was run: as §1

**Q.** How did the MIC [1] turn out when `Cc1onc(-c2ccccc2Cl)c1C(=O)N[C@@H]1C(=O)N2[C@@H]1SC(C)(C)[C@@H]2C(=O)O` [CLOXACILLIN] was run?
**A.** 8 µg/mL

**Q.** And the MIC [2]?
**A.** ≥ 512 µg/mL

**Q.** What about the MIC [3] of the same compound?
**A.** 0.12 µg/mL

**Q.** Which results are given for `CC[C@H]1OC(=O)[C@H](C)[C@@H](O[C@H]2C[C@@](C)(OC)[C@@H](O)[C@H](C)O2)[C@H](C)[C@@H](O[C@@H]2O[C@H](C)C[C@H](N(C)C)[C@H]2O)[C@](C)(O)C[C@@H](C)C(=O)[C@H](C)[C@@H](O)[C@]1(C)O` [ERYTHROMYCIN]?
**A.** MIC [4]: 64 µg/mL; MIC [5]: 64 µg/mL; MIC [6]: 64 µg/mL; MIC [7]: 64 µg/mL

**Q.** Which MIC [4] does the source give for `CC(=O)O[C@H]1C[C@@]2(C)[C@@H](C[C@@H](O)[C@H]3[C@@]4(C)CC[C@@H](O)[C@@H](C)[C@@H]4CC[C@@]32C)/C1=C(\CCC=C(C)C)C(=O)O` [FUSIDIC ACID] here?
**A.** > 1020 µg/mL

**Q.** And the MIC [5]?
**A.** 1020 µg/mL

**Q.** What about the MIC [6] of the same compound?
**A.** 1020 µg/mL

**Q.** What about the MIC [7] of the same compound?
**A.** > 1020 µg/mL

**Q.** Which results are given for `C[C@@H](O)[C@H]1C(=O)N2C(C(=O)O)=C(SCCNC=N)C[C@H]12` [IMIPENEM ANHYDROUS]?
**A.** MIC [8]: 4 µg/mL (≈ 13.4 µM); MIC [9]: 32 µg/mL (≈ 107 µM); MIC [10]: 0.5 µg/mL (≈ 1.67 µM)

**Q.** `NC[C@H]1O[C@H](O[C@H]2[C@H](O)[C@@H](O[C@H]3O[C@H](CO)[C@@H](O)[C@H](N)[C@H]3O)[C@H](N)C[C@@H]2N)[C@H](O)[C@@H](O)[C@@H]1O` [KANAMYCIN] was tested. Which MIC [4] did it give?
**A.** 2 µg/mL

**Q.** And the MIC [5]?
**A.** 4 µg/mL

**Q.** And the MIC [6]?
**A.** 4 µg/mL

**Q.** And the MIC [7]?
**A.** 4 µg/mL

**Q.** For `CO[C@@H]1[C@@H](OC(N)=O)[C@@H](O)[C@H](Oc2ccc3c(O)c(NC(=O)c4ccc(O)c(CC=C(C)C)c4)c(=O)oc3c2C)OC1(C)C` [NOVOBIOCIN], which MIC [4] is on record?
**A.** > 1020 µg/mL

**Q.** What about the MIC [5] of the same compound?
**A.** > 1020 µg/mL

**Q.** And the MIC [6]?
**A.** 512 µg/mL

**Q.** And the MIC [7]?
**A.** > 1020 µg/mL

**Q.** What does the source list for `CC1(C)S[C@@H]2[C@H](NC(=O)Cc3ccccc3)C(=O)N2[C@H]1C(=O)O` [PENICILLIN G]?
**A.** MIC [4]: 64 µg/mL; MIC [5]: 64 µg/mL; MIC [7]: 16 µg/mL; MIC [1]: 32 µg/mL; MIC [2]: 32 µg/mL; MIC [3]: ≤ 0.06 µg/mL

**Q.** `CCN1CCN(C(=O)N[C@@H](C(=O)N[C@@H]2C(=O)N3[C@@H]2SC(C)(C)[C@@H]3C(=O)O)c2ccccc2)C(=O)C1=O` [PIPERACILLIN] was tested. Which MIC [4] did it give?
**A.** 2 µg/mL

**Q.** What about the MIC [5] of the same compound?
**A.** 2 µg/mL

**Q.** And the MIC [6]?
**A.** 2 µg/mL

**Q.** What about the MIC [7] of the same compound?
**A.** 4 µg/mL

**Q.** And the MIC [1]?
**A.** 32 µg/mL

**Q.** What about the MIC [2] of the same compound?
**A.** 128 µg/mL

**Q.** And the MIC [3]?
**A.** 0.5 µg/mL

**Q.** How did the MIC [4] turn out when `CN[C@@H]1[C@H](O)[C@H](NC)[C@H]2O[C@@]3(O)C(=O)C[C@@H](C)O[C@H]3O[C@@H]2[C@H]1O` [SPECTINOMYCIN] was run?
**A.** 16 µg/mL

**Q.** What about the MIC [5] of the same compound?
**A.** 16 µg/mL

**Q.** What about the MIC [6] of the same compound?
**A.** 16 µg/mL

**Q.** What about the MIC [7] of the same compound?
**A.** 32 µg/mL

**Q.** For `NCCCNCCCCNCCCN` [SPERMINE], which MIC [4] is on record?
**A.** 1 mM

**Q.** And the MIC [5]?
**A.** > 16 mM

**Q.** What about the MIC [6] of the same compound?
**A.** > 16 mM

**Q.** What about the MIC [7] of the same compound?
**A.** 2 mM

**Q.** And the MIC [1]?
**A.** 4 mM

**Q.** And the MIC [2]?
**A.** 4 mM

**Q.** And the MIC [3]?
**A.** 4 mM

**Q.** `CN(C)[C@@H]1C(O)=C(C(N)=O)C(=O)[C@@]2(O)C(O)=C3C(=O)c4c(O)cccc4[C@@](C)(O)[C@H]3C[C@@H]12` [TETRACYCLINE] was tested. Which MIC [4] did it give?
**A.** 8 µg/mL

**Q.** What about the MIC [5] of the same compound?
**A.** 8 µg/mL

**Q.** And the MIC [6]?
**A.** 2 µg/mL

**Q.** What about the MIC [7] of the same compound?
**A.** 2 µg/mL

**Q.** What about the MIC [1] of the same compound?
**A.** 0.12 µg/mL

**Q.** What about the MIC [2] of the same compound?
**A.** 32 µg/mL

**Q.** And the MIC [3]?
**A.** 0.12 µg/mL

**Q.** What about the MIC [11] of the same compound?
**A.** 2 µg/mL (≈ 4.5 µM)

**Q.** What about the MIC [12] of the same compound?
**A.** 0.5 µg/mL (≈ 1.13 µM)

**Q.** And the MIC [13]?
**A.** 0.5 µg/mL (≈ 1.13 µM)

**Q.** With `CC1(C)S[C@@H]2[C@H](NC(=O)[C@H](C(=O)O)c3ccsc3)C(=O)N2[C@H]1C(=O)O` [TICARCILLIN] as the compound, how does the MIC [4] read?
**A.** 8 µg/mL

**Q.** And the MIC [5]?
**A.** 8 µg/mL

**Q.** And the MIC [6]?
**A.** 4 µg/mL

**Q.** What about the MIC [7] of the same compound?
**A.** 4 µg/mL

**Q.** And the MIC [1]?
**A.** 32 µg/mL

**Q.** What about the MIC [2] of the same compound?
**A.** 512 µg/mL

**Q.** And the MIC [3]?
**A.** 1 µg/mL

**Q.** Which MIC [4] does the source give for POLYMYXIN B here?
**A.** 0.5 µg/mL

**Q.** And the MIC [5]?
**A.** 0.25 µg/mL

**Q.** And the MIC [6]?
**A.** 0.5 µg/mL

**Q.** And the MIC ([7]; Salmonella enterica subsp. enterica serovar Typhimurium)?
**A.** 0.5 µg/mL

**Q.** What about the MIC [1] of the same compound?
**A.** 64 µg/mL

**Q.** What about the MIC [2] of the same compound?
**A.** 128 µg/mL

**Q.** What about the MIC [3] of the same compound?
**A.** 64 µg/mL

**Q.** What about the MIC [14] of the same compound?
**A.** 1 µg/mL

**Q.** What about the MIC [15] of the same compound?
**A.** 0.25 µg/mL

**Q.** What about the MIC [16] of the same compound?
**A.** 0.125 µg/mL

**Q.** And the MIC [17]?
**A.** 0.125 µg/mL

**Q.** What about the MIC [18] of the same compound?
**A.** 0.5 µg/mL

**Q.** What about the MIC [19] of the same compound?
**A.** 0.125 µg/mL

**Q.** And the MIC [20]?
**A.** < 0.06 µg/mL

**Q.** What about the MIC [21] of the same compound?
**A.** 16 µg/mL

**Q.** What about the MIC [22] of the same compound?
**A.** 0.125 µg/mL

**Q.** What about the MIC [23] of the same compound?
**A.** 0.5 µg/mL

**Q.** What about the MIC [24] of the same compound?
**A.** 1 µg/mL

**Q.** And the MIC [25]?
**A.** 0.5 µg/mL

**Q.** What about the MIC [8] of the same compound?
**A.** 0.5 µg/mL

**Q.** What about the MIC [9] of the same compound?
**A.** 0.5 µg/mL

**Q.** What about the MIC [10] of the same compound?
**A.** 0.5 µg/mL
